In ChEMBL document CHEMBL4689842, “EUbOPEN Chemogenomics Library wave 1” (2021):

Tested on: Fibroblast
Test: Multiplex assay against human fibroblast
Assay type: toxicity, cell-based
Summary of the method: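 Live cells carried four stains from seeding: Hoechst33342, BioTracker Green Microtubule Cytoskeleton Dye, MitoTracker Red and Annexin V Alexa Fluor 680. They were imaged on a CQ1 microscope at 37°C and 5% CO2 after compound addition. Using CellPathfinder machine-learning gating, cells were split into Hoechst high-intensity objects or normal cells, normal cells into healthy, pyknosed or fragmented nuclei, and pyknosed cells into mitotic or apoptotic; tubulin, mitochondrial-mass and membrane-permeability phenotypes are per cents of healthy-nucleus cells.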

[1] = 12 h, 1 µM, compound concentration 1 uM, replicate 1
[2] = 12 h, 1 µM, compound concentration 1 uM, replicate 2
[3] = 12 h, 10 µM, compound concentration 10 uM, replicate 1
[4] = 12 h, 10 µM, compound concentration 10 uM, replicate 2
[5] = 24 h, 1 µM, compound concentration 1 uM, replicate 1
[6] = 24 h, 1 µM, compound concentration 1 uM, replicate 2
[7] = 24 h, 10 µM, compound concentration 10 uM, replicate 1
[8] = 24 h, 10 µM, compound concentration 10 uM, replicate 2
[9] = 48 h, 1 µM, compound concentration 1 uM, replicate 1
[10] = 48 h, 1 µM, compound concentration 1 uM, replicate 2
[11] = 48 h, 10 µM, compound concentration 10 uM, replicate 1
[12] = 48 h, 10 µM, compound concentration 10 uM, replicate 2

In the case of `Cc1nc(-c2ccc(-c3ccc(C(=O)N4CCc5cc6c(cc54)C4(CCN(C)CC4)CO6)cc3)c(C)c2)no1` [SB-224289], the “Population Apoptotic (%)” value [1] is reported as 66%, the “Population Fragmented Nuclei (%)” value [1] is reported as 35% and the “Population Healthy Nuclei (%)” value [1] is reported as 33%. The “Population Hoechst High Intensity Objects (%)” value [1] was 7%, the “Population Membrane Permeable-Phenotype (%)” value [1] was 18% and the “Population Mitochondria Different-Phenotype (%)” value [1] was 25%. For the same compound, the “Population Mitotic Cells (%)” value [1] was 33%, the “Population Normal (%)” value [1] was 92% and the “Population Pyknosed Nuclei (%)” value [1] was 31%. The “Population Tubulin-Different-Phenotype (%)” value [1] was 75%, the “Total Cell Count” value [1] was 188 and the “Population Apoptotic (%)” value [2] was 28%. For the same compound, the “Population Fragmented Nuclei (%)” value [2] was 4%, the “Population Healthy Nuclei (%)” value [2] was 81% and the “Population Hoechst High Intensity Objects (%)” value [2] was 12%. For the same compound, the “Population Membrane Permeable-Phenotype (%)” value [2] was 10%, the “Population Mitochondria Different-Phenotype (%)” value [2] was 42% and the “Population Mitotic Cells (%)” value [2] was 71%. For the same compound, the “Population Normal (%)” value [2] was 87%, the “Population Pyknosed Nuclei (%)” value [2] was 14% and the “Population Tubulin-Different-Phenotype (%)” value [2] was 37%. For the same compound, the “Total Cell Count” value [2] was 65, the “Population Apoptotic (%)” value [3] was 71% and the “Population Fragmented Nuclei (%)” value [3] was 34%. The “Population Healthy Nuclei (%)” value [3] was 40%, the “Population Hoechst High Intensity Objects (%)” value [3] was 15% and the “Population Membrane Permeable-Phenotype (%)” value [3] was 5%. For the same compound, the “Population Mitochondria Different-Phenotype (%)” value [3] was 62%, the “Population Mitotic Cells (%)” value [3] was 28% and the “Population Normal (%)” value [3] was 84%. For the same compound, the “Population Pyknosed Nuclei (%)” value [3] was 24%, the “Population Tubulin-Different-Phenotype (%)” value [3] was 89% and the “Total Cell Count” value [3] was 213. The “Population Apoptotic (%)” value [4] was 63%, the “Population Fragmented Nuclei (%)” value [4] was 7% and the “Population Healthy Nuclei (%)” value [4] was 77%. For the same compound, the “Population Hoechst High Intensity Objects (%)” value [4] was 11%, the “Population Membrane Permeable-Phenotype (%)” value [4] was 54% and the “Population Mitochondria Different-Phenotype (%)” value [4] was 100%. The “Population Mitotic Cells (%)” value [4] was 36%, the “Population Normal (%)” value [4] was 88% and the “Population Pyknosed Nuclei (%)” value [4] was 15%. For the same compound, the “Population Tubulin-Different-Phenotype (%)” value [4] was 100%, the “Total Cell Count” value [4] was 56 and the “Population Apoptotic (%)” value [5] was 65%. The “Population Fragmented Nuclei (%)” value [5] was 32%, the “Population Healthy Nuclei (%)” value [5] was 41% and the “Population Hoechst High Intensity Objects (%)” value [5] was 14%. For the same compound, the “Population Membrane Permeable-Phenotype (%)” value [5] was 20%, the “Population Mitochondria Different-Phenotype (%)” value [5] was 27% and the “Population Mitotic Cells (%)” value [5] was 34%. The “Population Normal (%)” value [5] was 85%, the “Population Pyknosed Nuclei (%)” value [5] was 25% and the “Population Tubulin-Different-Phenotype (%)” value [5] was 79%. The “Total Cell Count” value [5] was 202, the “Population Apoptotic (%)” value [6] was 0% and the “Population Fragmented Nuclei (%)” value [6] was 15%. For the same compound, the “Population Healthy Nuclei (%)” value [6] was 77%, the “Population Hoechst High Intensity Objects (%)” value [6] was 9% and the “Population Membrane Permeable-Phenotype (%)” value [6] was 6%. For the same compound, the “Population Mitochondria Different-Phenotype (%)” value [6] was 38%, the “Population Mitotic Cells (%)” value [6] was 100% and the “Population Normal (%)” value [6] was 90%. For the same compound, the “Population Pyknosed Nuclei (%)” value [6] was 7%, the “Population Tubulin-Different-Phenotype (%)” value [6] was 22% and the “Total Cell Count” value [6] was 73. For the same compound, the “Population Apoptotic (%)” value [7] was 78%, the “Population Fragmented Nuclei (%)” value [7] was 35% and the “Population Healthy Nuclei (%)” value [7] was 25%. The “Population Hoechst High Intensity Objects (%)” value [7] was 17%, the “Population Membrane Permeable-Phenotype (%)” value [7] was 2% and the “Population Mitochondria Different-Phenotype (%)” value [7] was 61%. For the same compound, the “Population Mitotic Cells (%)” value [7] was 21%, the “Population Normal (%)” value [7] was 82% and the “Population Pyknosed Nuclei (%)” value [7] was 38%. The “Population Tubulin-Different-Phenotype (%)” value [7] was 66%, the “Total Cell Count” value [7] was 186 and the “Population Apoptotic (%)” value [8] was 76%. The “Population Fragmented Nuclei (%)” value [8] was 16%, the “Population Healthy Nuclei (%)” value [8] was 56% and the “Population Hoechst High Intensity Objects (%)” value [8] was 11%. The “Population Membrane Permeable-Phenotype (%)” value [8] was 86%, the “Population Mitochondria Different-Phenotype (%)” value [8] was 100% and the “Population Mitotic Cells (%)” value [8] was 23%. For the same compound, the “Population Normal (%)” value [8] was 88%, the “Population Pyknosed Nuclei (%)” value [8] was 26% and the “Population Tubulin-Different-Phenotype (%)” value [8] was 100%. For the same compound, the “Total Cell Count” value [8] was 63, the “Population Apoptotic (%)” value [9] was 68% and the “Population Fragmented Nuclei (%)” value [9] was 44%. For the same compound, the “Population Healthy Nuclei (%)” value [9] was 46%, the “Population Hoechst High Intensity Objects (%)” value [9] was 21% and the “Population Membrane Permeable-Phenotype (%)” value [9] was 8%. For the same compound, the “Population Mitochondria Different-Phenotype (%)” value [9] was 6%, the “Population Mitotic Cells (%)” value [9] was 31% and the “Population Normal (%)” value [9] was 78%. For the same compound, the “Population Pyknosed Nuclei (%)” value [9] was 8%, the “Population Tubulin-Different-Phenotype (%)” value [9] was 50% and the “Total Cell Count” value [9] was 277. The “Population Apoptotic (%)” value [10] was 0%, the “Population Fragmented Nuclei (%)” value [10] was 48% and the “Population Healthy Nuclei (%)” value [10] was 50%. For the same compound, the “Population Hoechst High Intensity Objects (%)” value [10] was 27%, the “Population Membrane Permeable-Phenotype (%)” value [10] was 12% and the “Population Mitochondria Different-Phenotype (%)” value [10] was 3%. The “Population Mitotic Cells (%)” value [10] was 100%, the “Population Normal (%)” value [10] was 72% and the “Population Pyknosed Nuclei (%)” value [10] was 0%. The “Population Tubulin-Different-Phenotype (%)” value [10] was 56%, the “Total Cell Count” value [10] was 169 and the “Population Apoptotic (%)” value [11] was 90%. The “Population Fragmented Nuclei (%)” value [11] was 46%, the “Population Healthy Nuclei (%)” value [11] was 21% and the “Population Hoechst High Intensity Objects (%)” value [11] was 33%. The “Population Membrane Permeable-Phenotype (%)” value [11] was 30%, the “Population Mitochondria Different-Phenotype (%)” value [11] was 50% and the “Population Mitotic Cells (%)” value [11] was 10%. The “Population Normal (%)” value [11] was 66%, the “Population Pyknosed Nuclei (%)” value [11] was 31% and the “Population Tubulin-Different-Phenotype (%)” value [11] was 85%. The “Total Cell Count” value [11] was 142, the “Population Apoptotic (%)” value [12] was 100% and the “Population Fragmented Nuclei (%)” value [12] was 47%. The “Population Healthy Nuclei (%)” value [12] was 15%, the “Population Hoechst High Intensity Objects (%)” value [12] was 29% and the “Population Membrane Permeable-Phenotype (%)” value [12] was 14%. The “Population Mitochondria Different-Phenotype (%)” value [12] was 85%, the “Population Mitotic Cells (%)” value [12] was 0% and the “Population Normal (%)” value [12] was 70%. The “Population Pyknosed Nuclei (%)” value [12] was 36%, the “Population Tubulin-Different-Phenotype (%)” value [12] was 71% and the “Total Cell Count” value [12] was 127.
